In ChEMBL document CHEMBL3593170 (J Nat Prod, 2015) one finds EC50, Activity and max activation data, which are given here for 15 compounds.

Data set [1] deals with T1, Transient receptor potential cation channel subfamily A member 1 (Homo sapiens, UniProt O75762). Kind of data set: Activation of human TRPA1 expressed in TREx-HEK cells by Fluo-4 AM dye-based Ca2+ imaging assay. It is filed as cell-based.
For data set [2], the target named is T2, Transient receptor potential cation channel subfamily V member 1 (Homo sapiens, UniProt Q8NER1). Description: Activation of human TRPV1 expressed in TREx-HEK cells at 300 uM by Fluo-4 AM dye-based Ca2+ imaging assay. It is filed as cell-based. In a few lines:
(§1)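 TREx HEK cells stably expressing hTRPV1 (tetracycline 1 μg/mL induction) or parental TREx HEK cells lacking TRPV1, Fluo-4 AM (3 μM, 1 h, 37 °C) loaded; compounds at 300 μM, capsazepine 30 μM co-added where stated; Ca2+ at 37 °C as % of 5 μM ionomycin; mean ± SEM, n = 3−7.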

For data set [3], the target named is T1, Transient receptor potential cation channel subfamily A member 1. Kind of data set: Activation of human TRPA1 expressed in TREx-HEK cells at 1 uM in presence of TRPA1 antagonist HC030031 by Fluo-4 AM dye-based Ca2+ imaging assay. Format: cell-based. In a few lines: (§2)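 Tetracycline-induced (1 μg/mL, 24 h after seeding) TREx HEK cells stably expressing hTRPA1, or TREx HEK cells not expressing TRPA1; Fluo-4 AM 3 μM loading 1 h 37 °C; Ca2+ change read at 37 °C. Response as % of 5 μM ionomycin; mean ± SEM, n = 3−8.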

The nature of data set [4]: Effect on Ca2+ response in TREx-HEK cells at 1 uM by Fluo-4 AM dye-based Ca2+ imaging assay. Format: ADME, cell-based. The settings on record: human. In a few lines: as §2
Data set [5] addresses T2, Transient receptor potential cation channel subfamily V member 1. Description: Activation of human TRPV1 expressed in TREx-HEK cells by Fluo-4 AM dye-based Ca2+ imaging assay relative to 10 uM capsaicin. It is filed as cell-based.
For data set [6], the target named is T1, Transient receptor potential cation channel subfamily A member 1. Kind of data set: Activation of human TRPA1 expressed in TREx-HEK cells at 1 uM by Fluo-4 AM dye-based Ca2+ imaging assay. It is filed as cell-based. In a few lines: as §2
For data set [7], the target named is Transient receptor potential cation channel subfamily M member 8 (Mus musculus) (UniProt Q8R4D5). Kind of data set: Agonist activity at mouse TRPM8 expressed in TREx-HEK cells at 300 uM by Fluo-4 AM dye-based Ca2+ imaging assay. Format: cell-based. In a few lines: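 Mouse TRPM8 stably expressed in TREx HEK cells, induced with 1 μg/mL tetracycline; Fluo-4 AM 3 μM loading, 1 h, 37 °C; compounds 300 μM freshly diluted from DMSO; Ca2+ change read at 37 °C; ionomycin 5 μM for maximum fluorescence; menthol 100 μM agonist control, BCTC 10 μM antagonist.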

Data set [8] has as its target T1, Transient receptor potential cation channel subfamily A member 1. Kind of data set: Activation of human TRPA1 expressed in TREx-HEK cells by Fluo-4 AM dye-based Ca2+ imaging assay relative to 100 uM ITC. It is filed as cell-based.
Data set [9] has as its target T2, Transient receptor potential cation channel subfamily V member 1. Description: Activation of human TRPV1 expressed in TREx-HEK cells by Fluo-4 AM dye-based Ca2+ imaging assay. It is filed as cell-based.
Data set [10] is described as follows: Effect on Ca2+ response in TREx-HEK cells at 30 uM by Fluo-4 AM dye-based Ca2+ imaging assay. Format: ADME, cell-based. The settings on record: human. The essentials:
(§3)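 Tetracycline-induced (1 μg/mL, 24 h after seeding) TREx HEK cells stably expressing hTRPA1, or TREx HEK cells not expressing TRPA1; Fluo-4 AM 3 μM loading 1 h 37 °C; Ca2+ change read at 37 °C. Compounds in DMSO, diluted in measuring buffer just before addition; 1 μM (30 μM for one compound); HC030031 30 μM co-added where stated. Response as % of 5 μM ionomycin; mean ± SEM, n = 3−8.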

Data set [11] has as its target T2, Transient receptor potential cation channel subfamily V member 1. Kind of data set: Activation of human TRPV1 expressed in TREx-HEK cells at 300 uM in presence of TRPV1 antagonist CPZ by Fluo-4 AM dye-based Ca2+ imaging assay. Format: cell-based. The essentials: as §1
In data set [12] the target is T1, Transient receptor potential cation channel subfamily A member 1. Kind of data set: Activation of human TRPA1 expressed in TREx-HEK cells at 30 uM by Fluo-4 AM dye-based Ca2+ imaging assay. Format: cell-based. In a few lines:
as §3

The target is the same in data set [13]. Description: Activation of human TRPA1 expressed in TREx-HEK cells at 30 uM in presence of TRPA1 antagonist HC030031 by Fluo-4 AM dye-based Ca2+ imaging assay. It is filed as cell-based.
Data set [14] can be described thus: Effect on Ca2+ response in TREx-HEK cells at 300 uM by Fluo-4 AM dye-based Ca2+ imaging assay. It is filed as ADME, cell-based. The settings on record: human. The essentials: as §1

Calls of active or inactive are those of the source. No cut-off for these calls is given here.

Sequence of Transient receptor potential cation channel subfamily M member 8 (Mus musculus) (Q8R4D5 whole entry): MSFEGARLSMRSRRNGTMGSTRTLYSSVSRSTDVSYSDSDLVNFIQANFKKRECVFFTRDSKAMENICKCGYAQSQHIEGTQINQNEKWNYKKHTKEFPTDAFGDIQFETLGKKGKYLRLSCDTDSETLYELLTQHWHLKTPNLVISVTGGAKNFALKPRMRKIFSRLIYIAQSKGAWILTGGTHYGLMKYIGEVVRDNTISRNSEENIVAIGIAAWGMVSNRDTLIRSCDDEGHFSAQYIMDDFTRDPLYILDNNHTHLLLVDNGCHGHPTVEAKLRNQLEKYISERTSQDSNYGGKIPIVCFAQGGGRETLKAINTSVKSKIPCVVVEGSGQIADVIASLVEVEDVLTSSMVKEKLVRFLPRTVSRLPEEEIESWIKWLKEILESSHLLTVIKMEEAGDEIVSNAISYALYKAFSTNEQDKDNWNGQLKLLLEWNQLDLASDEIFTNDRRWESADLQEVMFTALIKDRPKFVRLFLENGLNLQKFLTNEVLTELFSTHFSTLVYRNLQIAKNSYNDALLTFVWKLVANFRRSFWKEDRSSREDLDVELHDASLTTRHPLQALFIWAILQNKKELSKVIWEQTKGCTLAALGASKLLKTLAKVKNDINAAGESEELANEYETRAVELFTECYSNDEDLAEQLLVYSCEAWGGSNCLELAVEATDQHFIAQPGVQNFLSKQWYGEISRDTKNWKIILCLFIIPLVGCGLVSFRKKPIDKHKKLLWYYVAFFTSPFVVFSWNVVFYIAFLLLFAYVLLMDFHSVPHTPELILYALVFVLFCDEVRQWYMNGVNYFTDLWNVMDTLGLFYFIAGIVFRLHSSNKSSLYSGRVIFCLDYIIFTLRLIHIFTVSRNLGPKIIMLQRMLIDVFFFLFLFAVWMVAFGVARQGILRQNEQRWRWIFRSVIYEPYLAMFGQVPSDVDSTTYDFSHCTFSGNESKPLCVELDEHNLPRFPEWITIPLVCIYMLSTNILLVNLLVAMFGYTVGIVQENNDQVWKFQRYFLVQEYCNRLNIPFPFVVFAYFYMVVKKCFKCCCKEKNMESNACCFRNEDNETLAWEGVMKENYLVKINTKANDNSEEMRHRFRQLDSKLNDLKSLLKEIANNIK
T1 sequence (O75762 whole entry): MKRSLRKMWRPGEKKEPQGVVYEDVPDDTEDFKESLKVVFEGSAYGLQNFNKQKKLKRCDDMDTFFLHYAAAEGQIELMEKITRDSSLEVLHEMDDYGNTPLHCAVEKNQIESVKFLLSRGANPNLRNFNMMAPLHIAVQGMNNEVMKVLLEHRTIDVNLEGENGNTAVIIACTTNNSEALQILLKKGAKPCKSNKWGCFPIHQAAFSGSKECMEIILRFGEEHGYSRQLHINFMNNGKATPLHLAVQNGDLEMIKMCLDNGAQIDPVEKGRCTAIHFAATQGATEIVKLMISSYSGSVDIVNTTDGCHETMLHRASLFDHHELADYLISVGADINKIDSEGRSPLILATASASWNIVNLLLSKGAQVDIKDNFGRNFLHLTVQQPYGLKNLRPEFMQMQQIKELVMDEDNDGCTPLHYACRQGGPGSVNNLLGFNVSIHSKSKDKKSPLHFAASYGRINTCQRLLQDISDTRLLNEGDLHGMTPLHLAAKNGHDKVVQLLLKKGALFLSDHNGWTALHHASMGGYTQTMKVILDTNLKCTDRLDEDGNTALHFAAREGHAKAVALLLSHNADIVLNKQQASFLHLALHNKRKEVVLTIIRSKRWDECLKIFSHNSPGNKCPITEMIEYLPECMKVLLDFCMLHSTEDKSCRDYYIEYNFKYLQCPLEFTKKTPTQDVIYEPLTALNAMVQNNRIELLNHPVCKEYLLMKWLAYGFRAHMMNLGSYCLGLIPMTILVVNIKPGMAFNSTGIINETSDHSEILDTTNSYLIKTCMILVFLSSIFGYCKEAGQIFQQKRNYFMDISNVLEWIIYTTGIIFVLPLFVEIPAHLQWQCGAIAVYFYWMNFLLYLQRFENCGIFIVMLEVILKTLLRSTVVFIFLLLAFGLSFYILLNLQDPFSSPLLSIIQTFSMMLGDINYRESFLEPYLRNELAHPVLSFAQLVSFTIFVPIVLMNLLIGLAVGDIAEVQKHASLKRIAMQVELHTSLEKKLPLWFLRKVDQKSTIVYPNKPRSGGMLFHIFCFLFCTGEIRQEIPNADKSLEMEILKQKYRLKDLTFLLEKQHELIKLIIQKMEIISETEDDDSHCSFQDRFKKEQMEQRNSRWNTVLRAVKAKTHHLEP
T2 sequence (Q8NER1 whole entry): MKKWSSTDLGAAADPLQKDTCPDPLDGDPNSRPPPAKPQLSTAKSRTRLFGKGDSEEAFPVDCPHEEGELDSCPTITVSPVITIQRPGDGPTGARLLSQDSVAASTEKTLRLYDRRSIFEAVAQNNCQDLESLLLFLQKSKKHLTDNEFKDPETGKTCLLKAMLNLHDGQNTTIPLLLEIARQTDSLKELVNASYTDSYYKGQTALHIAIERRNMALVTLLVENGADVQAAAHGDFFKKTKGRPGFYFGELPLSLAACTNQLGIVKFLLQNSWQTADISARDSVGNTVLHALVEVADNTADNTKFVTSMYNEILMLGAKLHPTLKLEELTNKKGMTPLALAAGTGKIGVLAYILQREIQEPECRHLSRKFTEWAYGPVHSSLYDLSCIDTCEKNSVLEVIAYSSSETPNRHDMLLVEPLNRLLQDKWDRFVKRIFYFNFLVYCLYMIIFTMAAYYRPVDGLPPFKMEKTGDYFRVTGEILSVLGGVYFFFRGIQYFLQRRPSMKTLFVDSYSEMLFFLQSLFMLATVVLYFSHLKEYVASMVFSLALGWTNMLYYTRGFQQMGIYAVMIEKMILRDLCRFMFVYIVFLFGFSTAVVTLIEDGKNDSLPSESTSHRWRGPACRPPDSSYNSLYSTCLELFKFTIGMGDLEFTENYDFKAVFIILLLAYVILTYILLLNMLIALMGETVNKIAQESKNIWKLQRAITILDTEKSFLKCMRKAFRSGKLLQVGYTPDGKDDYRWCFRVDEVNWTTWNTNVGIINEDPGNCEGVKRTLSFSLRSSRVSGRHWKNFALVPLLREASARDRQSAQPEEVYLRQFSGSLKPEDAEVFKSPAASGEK

Usually EC50 stands for the midpoint of the concentration-response curve. In the case of `C=CCCCN=C=S`, the EC50 was 540 nM in [1] and “Not Active” in data set [9] (trex-hek). Moreover, the result in data set [2], in data set [3] and in data set [7] was inactive. The Activity entry in data set [4] is given as “Non-toxic”. The max activation entry in data set [5] was “inactive”. The result in [6] was Active. The max activation in data set [8] turned out to be 90%.
For `Oc1ccc(CN=C=S)cc1`, the Activity entry in data set [10] and in data set [14] was “Non-toxic” in each case. Moreover, the result in data set [11], in [13] and in data set [7] was inactive. For the same compound, the figures for the EC50 in data set [1] and in data set [9] (read-out: EC50) were 20000 nM and 170000 nM, respectively. For the same compound, the outcome in data set [12] and in data set [2] was Active. The max activation in data set [5] stood at 63%; in data set [8] it was 96%.
For `C=CCCN=C=S`, the EC50 in data set [1] is 360 nM; in data set [9] (trex-hek), “Not Active”. For the same compound, the result in data set [2], in [3] and in [7] was inactive. Also, in [4], the Activity entry was “Non-toxic”. For the same compound, the max activation entry in [5] was “inactive”. Also, the outcome in [6] was Active. The compound also displayed a max activation in data set [8] of 95%.
For the compound `CC(C)CN=C=S`, the EC50 is 690 nM in data set [1] and “Not Active” in data set [9] (trex-hek). Moreover, the result in data set [3] and in data set [7] was inactive. For the same compound, in data set [4], the Activity entry was “Non-toxic”. Also, in data set [5], the max activation entry is “inactive”. For the same compound, the outcome in data set [6] was Active. The max activation in data set [8] is 89%.
Consider `C=CCN=C=S` [ALLYL ISOTHIOCYANATE], for which the outcome in data set [11], in data set [3] and in data set [7] was inactive. The result in data set [2] and in [6] was Active. The Activity result in data set [14] and in data set [4] was “Non-toxic” in each case. The max activation in data set [5] is 25%; in [8], 97%. Besides, the EC50 in [9] (read-out: EC50) came to 160000 nM.
On to `C=CCCCCN=C=S`, for which the values for the EC50 in data set [1] and in data set [9] (trex-hek) were 1040 nM and “Not Active”, respectively. Also, the outcome in data set [2], in [3] and in data set [7] was inactive. Also, the Activity entry in data set [4] was “Non-toxic”. Besides, the max activation entry in data set [5] was “inactive”. For the same compound, the result in [6] was Active. The compound further registered a max activation in data set [8] of 93%.
`CCC(C)N=C=S` (centres undefined): the outcome in data set [11], in data set [3] and in [7] was inactive. The EC50 in [1] is 680 nM; in [9] (read-out: EC50) it was 100000 nM. In addition, the result in data set [2] and in data set [6] was Active. The Activity entry in data set [14] and in [4] was “Non-toxic” throughout. Besides, the values for the max activation in [5] and in [8] were 62% and 88%, respectively.
`CSCCCN=C=S`: the figures for the EC50 in [1] and in [9] (trex-hek) were 450 nM and “Not Active”, respectively. Further, the result in [2], in [3] and in data set [7] was inactive. Moreover, the Activity result in [4] is “Non-toxic”. Further, the max activation entry in data set [5] was “inactive”. In addition, in [6], the outcome was Active. The max activation in data set [8] stood at 94%.
On to `CSCCCCCCCN=C=S`, for which the EC50 in [1] is 610 nM; in data set [9] (trex-hek), “Not Active”. Further, the outcome in data set [2], in [3] and in [7] was inactive. For the same compound, the Activity entry in [4] is reported as “Non-toxic”. For the same compound, the max activation entry in [5] is “inactive”. In addition, in data set [6], the outcome was Active. For the same compound, the max activation in [8] came to 90%.
In the case of `CSCCCCCN=C=S`, the EC50 in data set [1] is 500 nM; in data set [9] (trex-hek), “Not Active”. The result in [2], in data set [3] and in data set [7] was inactive. Further, the Activity result in data set [4] is on record as “Non-toxic”. Further, the max activation entry in data set [5] was “inactive”. Also, the outcome in [6] was Active. In data set [8], the max activation turned out to be 92%.
With `CSCCCCCCN=C=S`, the figures for the EC50 in data set [1] and in [9] (trex-hek) were 580 nM and “Not Active”, respectively. Further, the result in data set [2], in [3] and in [7] was inactive. Further, in [5], the max activation result is “inactive”. Further, the outcome in data set [6] was Active. This compound also had a max activation in data set [8] of 92%.
For the compound `S=C=NCCc1ccccc1` [PHENETHYLISOTHIOCYANATE], the outcome in data set [11], in data set [3] and in data set [7] was inactive. Moreover, the EC50 in data set [1] was found to be 370 nM; in data set [9] (read-out: EC50), 180000 nM. For the same compound, the result in data set [2] and in data set [6] was Active. The Activity result in [14] and in data set [4] was “Non-toxic” throughout. Moreover, the results for the max activation in [5] and in [8] were 43% and 94%, respectively.
For `C=CCCCCCN=C=S`, the EC50 in data set [1] is 1050 nM; in [9] (trex-hek) it was “Not Active”. Further, the result in data set [2], in data set [3] and in [7] was inactive. Moreover, the Activity result in data set [4] is “Non-toxic”. The max activation result in [5] is “inactive”. In data set [6], the outcome was Active. For the same compound, in data set [8], the max activation turned out to be 90%.
In the case of `CC(C)N=C=S` [ISOPROPYL ISOTHIOCYANATE], the result in [11], in [3] and in data set [7] was inactive. The EC50 in [1] turned out to be 530 nM; in data set [9] (read-out: EC50), 100000 nM. Moreover, the result in data set [2] and in [6] was Active. Besides, the Activity result in [14] and in data set [4] was “Non-toxic” throughout. The max activation turned out to be 50% in [5] and 82% in data set [8].
For `S=C=NCc1ccccc1` [BENZYL ISOTHIOCYANATE], the result in data set [11], in data set [3] and in data set [7] was inactive. The EC50 in [1] came to 250 nM; in [9] (read-out: EC50) it was 223000 nM. For the same compound, the outcome in data set [2] and in [6] was Active. Moreover, the Activity result in [14] and in data set [4] was “Non-toxic” throughout. Also, the max activation in data set [5] amounted to 49%; in [8] it was 95%.
